# Published values from different studies.
# Lines come from different studies, so protocols differ.
Structure (SMILES),target or system,test,conditions,endpoint,value
COc1ccc(NC(=O)c2ccc(COC(Cn3ccnc3)c3ccc(Cl)cc3Cl)cc2)cc1 (stereo not shown),Nakaseomyces glabratus,"microbial growth, broth dilution",,MIC80,0.125 µg/mL
Cc1nc(Nc2ncc(C(=O)Nc3c(C)cccc3Cl)s2)cc(N2CC[C@H](O)C2)n1,OCI-LY19,"cell growth or viability, ATP luminescence","10 µM, 72 h",inhibition,9%
CCc1nc(C(N)=O)c(Nc2ccc(N3CCC(N4CCN(C)CC4)CC3)c(OC)c2)nc1NC1CCOCC1,HCC827,cell growth or viability,72 h,GI50,0.283 µM
O=C(Nc1ccccc1)c1ccc(COC(Cn2ccnc2)c2ccc(Cl)cc2Cl)cc1 (stereo not shown),Nakaseomyces glabratus,"microbial growth, broth dilution",,MIC80,0.25 µg/mL
Cc1n[nH]c2ccc3nc(-c4ccc(C(=O)NCCN(C)C)cc4)c4c(c3c12)CCCCC4,HCC827,cell growth or viability,72 h,GI50,7.12 µM
O=C(Nc1ccc(C(F)(F)F)cc1)c1ccc(COC(Cn2ccnc2)c2ccc(Cl)cc2Cl)cc1 (stereo not shown),Nakaseomyces glabratus,"microbial growth, broth dilution",,MIC80,0.125 µg/mL
COc1cc(C2=CCCc3c2ccc(OC)c3OCc2cnc([N+](=O)[O-])n2C)cc(OC)c1OC,,"tubulin polymerisation, inhibitor",20 min,IC50,> 20 µM
CC(C)(C)c1cc(NC(=O)Nc2ccc(-c3cn4c(n3)sc3cc(OCCN5CCOCC5)ccc34)cc2)no1,HCC827,cell growth or viability,72 h,GI50,> 10 µM
CCCCC(=O)Nc1ccc(-c2ccc3ncn(CCC(C)C)c(=O)c3c2)cn1,HCC827,"cell growth or viability, CCK-8",72 h,IC50,0.55 µM
COc1cc(C2=CCCCc3c2ccc(OC)c3OC(C)c2cnc([N+](=O)[O-])n2C)cc(OC)c1OC (stereo not shown),,"tubulin polymerisation, inhibitor",20 min,IC50,> 20 µM
O=C(Nc1cccc2ccccc12)c1ccc(COC(Cn2ccnc2)c2ccc(Cl)cc2Cl)cc1 (stereo not shown),Nakaseomyces glabratus,"microbial growth, broth dilution",,MIC80,8 µg/mL
COc1cc(C2=CCCCc3c2ccc(OC)c3OCc2cnc([N+](=O)[O-])n2C)cc(OC)c1OC,,"tubulin polymerisation, inhibitor",20 min,IC50,> 20 µM
Cc1n[nH]c2ccc3nc(-c4ccc(C(=O)NCCN(C)C)cc4)c4c(c3c12)CCCC4,HCC827,cell growth or viability,72 h,GI50,4.07 µM
